Measured values as given in ChEMBL document CHEMBL4406880, “Design, synthesis, and bioactivity of dihydropyrimidine derivatives as kinesin spindle protein inhibitors” (Bioorg Med Chem, 2019).

Columns and labels:
Format in all cases: functional
CCRF-CEM = test: Growth inhibition of human CCRF-CEM cells incubated for 48 hrs by sulforhodamine B assay
In short: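 NCI-60 five-dose mode: five tenfold dilutions (0.01, 0.1, 1, 10, 100 µM) are applied for 48 h to cells in RPMI 1640 with 5% FBS at 37 °C. Endpoint is TCA fixation with sulforhodamine B read at 515 nm. % growth comes from the 0 h and control absorbances. GI50 is the concentration giving a 50% reduction in net cell growth.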

SF-268 [1] = test: Growth inhibition of human SF268 cells assessed as cell viability at 0.1 uM incubated for 48 hrs by sulforhodamine B assay; conditions: SF-268, 48 h, read-out: Activity
U-251 = test: Growth inhibition of human U251 cells assessed as cell viability at 1 uM incubated for 48 hrs by sulforhodamine B assay; conditions: U-251, 48 h, read-out: Activity
NCI-H23 [2] = test: Growth inhibition of human NCI-H23 cells assessed as cell viability at 1 uM incubated for 48 hrs by sulforhodamine B assay; conditions: NCI-H23, 48 h, read-out: Activity
SN12C = test: Growth inhibition of human SN12C cells assessed as cell viability at 100 uM incubated for 48 hrs by sulforhodamine B assay; conditions: read-out: Activity
COLO 205 = test: Growth inhibition of human COLO205 cells assessed as cell viability at 1 uM incubated for 48 hrs by sulforhodamine B assay; conditions: COLO 205, 48 h, read-out: Activity
SNB-75 [3] = test: Cell cycle arrest in human SNB75 cells assessed as accumulation in G0/G1 phase at 2 uM incubated for 24 hrs by propidium iodide based flow cytometry (reference value: 55.62 %)
In short: (§1)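 SNB-75 cells were exposed to 2 µM for 24 h at 37 °C, 5% CO2, then washed with PBS and fixed in 70% ethanol on ice for 15 min. They were stained 1 h at room temperature with 50 µg/mL propidium iodide, 0.1 mg/mL RNase A and 0.05% Triton X-100. DNA content was read by flow cytometry to give the % of cells in pre-G1, G0/G1, S and G2/M.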

HCC 2998 = test: Growth inhibition of human HCC2998 cells assessed as cell viability at 100 uM incubated for 48 hrs by sulforhodamine B assay; conditions: HCC 2998, 48 h, read-out: Activity
MDA-MB-231 = test: Growth inhibition of human MDA-MB-231 cells assessed as cell viability at 0.001 uM incubated for 48 hrs by sulforhodamine B assay relative to control; conditions: MDA-MB-231, 48 h, read-out: Activity
BT-549 = test: Growth inhibition of human BT549 cells assessed as cell viability at 100 uM incubated for 48 hrs by sulforhodamine B assay; conditions: BT-549, 48 h, read-out: Activity
KM12 = test: Growth inhibition of human KM12 cells assessed as cell viability at 0.1 uM incubated for 48 hrs by sulforhodamine B assay; conditions: KM12, 48 h, read-out: Activity
HOP-62 = test: Growth inhibition of human HOP62 cells assessed as cell viability at 0.001 uM incubated for 48 hrs by sulforhodamine B assay relative to control; conditions: HOP-62, 48 h, read-out: Activity
MDA-MB-435 = test: Growth inhibition of human MDA-MB-435 cells assessed as cell viability at 0.1 uM incubated for 48 hrs by sulforhodamine B assay; conditions: MDA-MB-435, 48 h, read-out: Activity
PC-3 = test: Growth inhibition of human PC3 cells assessed as cell viability at 100 uM incubated for 48 hrs by sulforhodamine B assay; conditions: PC-3, 48 h, read-out: Activity
SF-268 [4] = test: Growth inhibition of human SF268 cells assessed as cell viability at 0.001 uM incubated for 48 hrs by sulforhodamine B assay relative to control; conditions: SF-268, 48 h, read-out: Activity
SNB-75 [5] = test: Cell cycle arrest in human SNB75 cells assessed as accumulation in G2/M phase at 2 uM incubated for 24 hrs by propidium iodide based flow cytometry (reference value: 10.46 %); in short: as §1
LOX IMVI = test: Growth inhibition of human LOXIMVI cells assessed as cell viability at 0.001 uM incubated for 48 hrs by sulforhodamine B assay relative to control; conditions: read-out: Activity
ACHN = test: Growth inhibition of human ACHN cells assessed as cell viability at 0.001 uM incubated for 48 hrs by sulforhodamine B assay relative to control; conditions: read-out: Activity
SF-295 = test: Growth inhibition of human SF295 cells incubated for 48 hrs by sulforhodamine B assay; conditions: SF-295, 48 h
In short: (§2)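 NCI-60 five-dose SRB assay. Cells were exposed for 48 h to tenfold dilutions of 0.01, 0.1, 1, 10 and 100 µM, in RPMI 1640 with 5% FBS. Plates fixed with TCA at the time of drug addition served as the time-zero reference. GI50 is the concentration giving a 50% reduction in net growth. TGI is total growth inhibition. LC50 is a net 50% loss of the initial cells.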

NCI-H23 [6] = test: Growth inhibition of human NCI-H23 cells incubated for 48 hrs by sulforhodamine B assay; conditions: NCI-H23, 48 h
In short: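 NCI-60 five-dose SRB assay in RPMI 1640 with 5% FBS, 37 °C, 5% CO2. Compound given at five tenfold dilutions, 0.01–100 µM, for 48 h. Adherent cells fixed with TCA, suspension cells with 16% final TCA. Bound SRB read at 515 nm and growth calculated against time-zero and untreated controls. GI50 taken from dose–response curves as the concentration giving a 50% decrease in net cell growth.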

MCF7 = test: Growth inhibition of human MCF7 cells assessed as cell viability at 100 uM incubated for 48 hrs by sulforhodamine B assay; conditions: MCF7, 48 h, read-out: Activity
OVCAR-5 = test: Growth inhibition of human OVCAR5 cells incubated for 48 hrs by sulforhodamine B assay; conditions: OVCAR-5, 48 h; in short: as §2
HOP-92 = test: Growth inhibition of human HOP92 cells assessed as cell viability at 100 uM incubated for 48 hrs by sulforhodamine B assay; conditions: HOP-92, 48 h, read-out: Activity
[7] = read-out: LC50 (the source's name)
[8] = read-out: pLC50 (the source's name) (converted)

CC1=C(C(=O)OCc2ccccc2)C(c2ccc3c(c2)OCO3)n2c(nc3ccccc32)N1 (racemic)
GI50 (CCRF-CEM; read-out: GI50): 0.41 µM | CC50 (CCRF-CEM; [7]): > 100 µM | TGI (CCRF-CEM; read-out: TGI): > 100 µM | GI50 (CCRF-CEM; read-out: pGI50 (converted)): 0.407 µM | CC50 (CCRF-CEM; [8]): > 100 µM | TGI (CCRF-CEM; read-out: pTGI): > 100 µM | viability at 0.1 µM (SF-268 [1]): 94% | viability at 1 µM (U-251): 26% | viability at 1 µM (NCI-H23 [2]): 54% | viability at 100 µM (SN12C): 25% | viability at 1 µM (COLO 205): 28% | Activity (SNB-75 [3]): 34.52% | viability at 100 µM (HCC 2998): 46% | viability at 0.001 µM (MDA-MB-231): 97% | viability at 100 µM (BT-549): 35% | viability at 0.1 µM (KM12): 86% | viability at 0.001 µM (HOP-62): 91% | viability at 0.1 µM (MDA-MB-435): 46% | viability at 100 µM (PC-3): 45% | viability at 0.001 µM (SF-268 [4]): 91% | Activity (SNB-75 [5]): 37.59% | viability at 0.001 µM (LOX IMVI): 93% | viability at 0.001 µM (ACHN): 99% | GI50 (SF-295; read-out: GI50): 0.33 µM | LC50 (concentration causing 50% net loss of initial cells) (SF-295; read-out: LC50): > 100 µM | TGI (SF-295; read-out: TGI): > 100 µM | GI50 (SF-295; read-out: pGI50 (converted)): 0.331 µM | LC50 (concentration causing 50% net loss of initial cells) (SF-295; read-out: pLC50 (converted)): > 100 µM | TGI (SF-295; read-out: pTGI): > 100 µM | GI50 (NCI-H23 [6]; read-out: GI50): 31.8 µM | LC50 (NCI-H23 [6]; read-out: LC50): > 100 µM | TGI (NCI-H23 [6]; read-out: TGI): > 100 µM | GI50 (NCI-H23 [6]; read-out: pGI50 (converted)): 31.6 µM | LC50 (NCI-H23 [6]; read-out: pLC50 (converted)): > 100 µM | TGI (NCI-H23 [6]; read-out: pTGI): > 100 µM | viability at 100 µM (MCF7): 7% | GI50 (OVCAR-5; read-out: GI50): > 100 µM | CC50 (OVCAR-5; [7]): > 100 µM | TGI (OVCAR-5; read-out: TGI): > 100 µM | GI50 (OVCAR-5; read-out: pGI50 (converted)): > 100 µM | CC50 (OVCAR-5; [8]): > 100 µM | TGI (OVCAR-5; read-out: pTGI): > 100 µM | viability at 100 µM (HOP-92): 53%
